{
  "source": "ChEMBL document CHEMBL1129609",
  "about": "“Synthesis and antiviral activity evaluation of some new aminoadamantane derivatives. 2” (1996)",
  "assay_type_in_all_cases": "functional",
  "key": {"[1]": {"tested_on": "CCRF-CEM", "assay": "Antiviral activity of compound was tested against viability virus infected CEM cell lines.", "conditions": "Homo sapiens"}, "[2]": {"tested_on": "CCRF-CEM", "assay": "Antiviral activity of compound were tested against HIV-2 virus infected CEM cell lines.", "conditions": "Homo sapiens"}, "[3]": {"tested_on": "HEF", "assay": "Antiviral activity of compound was tested against HSV-2 virus infected HEF cell lines.", "conditions": "Homo sapiens", "method_in_brief": "(§1)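 Human embryonic fibroblasts, from embryonic lung or embryonic skin-muscle, infected with the virus. Endpoint is the minimum inhibitory concentration that reduces virus-induced cytopathicity by 50%. Values are averages of at least two separate experiments.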"}, "[4]": {"tested_on": "HEF", "assay": "Antiviral activity of compound was tested against TK-HSV-1 virus infected HEF cell lines.", "conditions": "Homo sapiens", "method_in_brief": "as §1"}, "[5]": {"tested_on": "HEF", "assay": "Antiviral activity of compound was tested against morphology virus infected HEF cell lines.", "conditions": "Homo sapiens"}, "[6]": {"tested_on": "HEF", "assay": "Antiviral activity of compound was tested against vaccinia virus infected HEF cell lines.", "conditions": "Homo sapiens", "method_in_brief": "as §1"}, "[7]": {"tested_on": "HEL", "assay": "Antiviral activity of compound was tested against proliferation virus infected HEL cell lines.", "conditions": "Homo sapiens"}, "[8]": {"tested_on": "HeLa", "assay": "Antiviral activity of compound was tested against morphology virus infected HeLa cell lines.", "conditions": "Homo sapiens"}, "[9]": {"tested_on": "HeLa", "assay": "Antiviral activity of compound was tested against polio-1 virus infected HeLa cell lines.", "conditions": "Homo sapiens", "method_in_brief": "(§2)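 Vero (African green monkey kidney), HeLa (human epithelial) or HEL (human embryonic lung) cell monolayers infected with the virus. Readout is the minimum inhibitory concentration that reduces virus-induced cytopathicity by 50%. Values are averages of at least two separate experiments.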"}, "[10]": {"tested_on": "HeLa", "assay": "Antiviral activity of compound was tested against stomatitis virus infected HeLa cell lines.", "conditions": "Homo sapiens", "method_in_brief": "as §2"}, "[11]": {"tested_on": "HEL", "assay": "Antiviral activity of compound was tested against HCMV virus infected HEL cell lines.", "conditions": "Homo sapiens", "method_in_brief": "as §2"}, "[12]": {"tested_on": "HEL", "assay": "Antiviral activity of compound was tested against TK+VZV virus infected HEL cell lines.", "conditions": "Homo sapiens", "method_in_brief": "as §2"}, "[13]": {"tested_on": "HEL", "assay": "Antiviral activity of compound was tested against TK-VZV virus infected HEL cell lines.", "conditions": "Homo sapiens", "method_in_brief": "as §2"}, "[14]": {"tested_on": "HeLa", "assay": "Antiviral activity of compound was tested against Coxsackie B4 virus infected HeLa cell lines.", "conditions": "Homo sapiens", "method_in_brief": "as §2"}, "[15]": {"tested_on": "MDCK", "assay": "Antiviral activity tested against influenza A,H1N1 virus infected MDCK cell lines.", "conditions": "Canis lupus familiaris"}, "[16]": {"tested_on": "MDCK", "assay": "Antiviral activity of compound was tested against influenza A,H3N2 virus infected MDCK cell lines.", "conditions": "Canis lupus familiaris"}, "[17]": {"tested_on": "MDCK", "assay": "Antiviral activity of compound was tested against influenza […] virus infected MDCK cell lines", "conditions": "Canis lupus familiaris"}, "[18]": {"tested_on": "MDCK", "assay": "Antiviral activity of compound was tested against morphology virus infected MDCK cell lines.", "conditions": "Canis lupus familiaris"}, "[19]": {"tested_on": "Vero", "assay": "Antiviral activity of compound was tested against sindbis virus infected vero cell lines.", "conditions": "Chlorocebus sabaeus", "method_in_brief": "as §2"}, "[20]": {"tested_on": "Vero", "assay": "Antiviral activity of compound were tested against semliki forest virus infected vero cell lines.", "conditions": "Chlorocebus sabaeus", "method_in_brief": "as §2"}, "[21]": {"tested_on": "Vero", "assay": "Antiviral activity of compound was tested against Coxsackie B4 virus infected vero cell lines.", "conditions": "Chlorocebus sabaeus", "method_in_brief": "as §2"}, "[22]": {"tested_on": "Vero", "assay": "Antiviral activity of compound was tested against parainfluenza 3,[…] virus infected Vero cell lines.", "conditions": "Chlorocebus sabaeus", "method_in_brief": "as §2"}, "[23]": {"tested_on": "Vero", "assay": "Antiviral activity of compound was tested against reo1 virus infected vero cell lines.", "conditions": "Chlorocebus sabaeus", "method_in_brief": "as §2"}, "[24]": {"assay": "Antiviral activity against influenza A,H2N2 virus infected MDCK cell lines."}, "[25]": {"tested_on": "Vero", "assay": "Antiviral activity of compound was tested against morphology virus infected Vero cell lines.", "conditions": "Chlorocebus sabaeus"}, "[26]": {"tested_on": "CCRF-CEM", "assay": "Antiviral activity of compound was tested against HIV-1 virus infected CEM cell lines.", "conditions": "Homo sapiens"}, "[27]": {"tested_on": "HEF", "assay": "Antiviral activity of compound was tested against vesicular virus infected HEF cell lines.", "conditions": "Homo sapiens", "method_in_brief": "as §1"}},
  "data": [
    {"smiles": "CN(C)CC1CCN(C23CC4CC(CC(C4)C2)C3)C1", "note": "(configuration not stated)", "values": [
      {"measurement": "MIC50", "setting": "[1]", "result": 79, "unit": "µg/mL"},
      {"measurement": "MIC50", "setting": "[2]", "result": "> 40", "unit": "µg/mL"},
      {"measurement": "MIC50", "setting": "[3]", "result": "> 10", "unit": "µg/mL"},
      {"measurement": "MIC50", "setting": "[4]", "result": "> 10", "unit": "µg/mL"},
      {"measurement": "MIC50", "setting": "[5]", "result": 40, "unit": "µg/mL"},
      {"measurement": "MIC50", "setting": "[6]", "result": "> 10", "unit": "µg/mL"},
      {"measurement": "MIC50", "setting": "[7]", "result": "> 50", "unit": "µg/mL"},
      {"measurement": "MIC50", "setting": "[8]", "result": 400, "unit": "µg/mL"},
      {"measurement": "MIC50", "setting": "[9]", "result": "> 200", "unit": "µg/mL"},
      {"measurement": "MIC50", "setting": "[10]", "result": "> 200", "unit": "µg/mL"},
      {"measurement": "MIC50", "setting": "[11]", "result": "> 20", "unit": "µg/mL"},
      {"measurement": "MIC50", "setting": "[12]", "result": "> 20", "unit": "µg/mL"},
      {"measurement": "MIC50", "setting": "[13]", "result": "> 50", "unit": "µg/mL"},
      {"measurement": "MIC50", "setting": "[14]", "result": "> 200", "unit": "µg/mL"},
      {"measurement": "MIC50", "setting": "[15]", "result": "> 36", "unit": "µg/mL"},
      {"measurement": "MIC50", "setting": "[16]", "result": "> 100", "unit": "µg/mL"},
      {"measurement": "MIC50", "setting": "[17]", "result": "> 100", "unit": "µg/mL"},
      {"measurement": "MIC50", "setting": "[18]", "result": 400, "unit": "µg/mL"},
      {"measurement": "MIC50", "setting": "[19]", "result": "> 100", "unit": "µg/mL"},
      {"measurement": "MIC50", "setting": "[20]", "result": "> 100", "unit": "µg/mL"},
      {"measurement": "MIC50", "setting": "[21]", "result": "> 100", "unit": "µg/mL"},
      {"measurement": "MIC50", "setting": "[22]", "result": "> 100", "unit": "µg/mL"},
      {"measurement": "MIC50", "setting": "[23]", "result": "> 100", "unit": "µg/mL"},
      {"measurement": "MIC50", "setting": "[24]", "result": 16.1, "unit": "µg/mL"},
      {"measurement": "MIC50", "setting": "[25]", "result": "> 400", "unit": "µg/mL"},
      {"measurement": "MIC50", "setting": "[26]", "result": "> 23", "unit": "µg/mL"},
      {"measurement": "MIC50", "setting": "[27]", "result": "> 10", "unit": "µg/mL"}
    ]}
  ]
}
